Assay results reported in article PMC12928844 (Nature, 2025).

Key:
[1] = system: K^cPC PDAC tumours; assay: Autochthonous K^cPC PDAC mouse model treatment study; type: in vivo; details: 2 weeks of treatment, 10 mg kg−1 daily
How it was run: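 C57BL/6;129S1 mixed-background mice of both sexes, with littermates as controls. Control and monotherapy groups went through the same procedure but received vehicle. The survival end point was set by overall health criteria scoring, and health status and weight were checked daily.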

[2] = system: K^c/cP LUAD tumours; assay: K^c/cP LUAD mouse model treatment study; type: in vivo; details: at humane end point; about 100 nodules per mouse at start
[3] = system: NSD2 and H3K36me2 levels in cell lines; assay: Western blot after KRASi treatment; type: cell-based; details: 100 nM sotorasib, 1 day
[4] = system: K^c/cP LUAD tumour cells; assay: scRNA-seq tumour fitness score of K^c/cP tumours; type: in vivo, mouse; details: 3 weeks of treatment
How it was run: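 KC/CP lung tumour-bearing mice (mixed C57BL/6;129S1, both sexes, littermate controls) received test compound at 100 mg kg−1 once daily i.p. in 40% (2-hydroxypropyl)-β-cyclodextrin, or vehicle. Tumour cells were filtered through 70 μm strainers, given ACK red-cell lysis, washed and counted for scRNA-seq. Malignant cells were called by inferCNV against normal mouse lung alveolar cells.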

C=CC(=O)N1CCN(c2nc(=O)n(-c3c(C)ccnc3C(C)C)c3nc(-c4c(O)cccc4F)c(F)cc23)[C@@H](C)C1 [KRASi, sotorasib]
ERK1/2 phosphorylation in PDAC tumour lysates (western) [1]: blocked ERK1 and ERK2 (ERK1/2) phosphorylation | individual tumours (nodules) eliminated [2]: ~75% | levels of NSD2 or H3K36me2 (western) [3]: does not impact | tumour fitness score (scRNA-seq) [4]: decreased score
